PABP FP inh: blocks human PABP binding to poly(A) RNA; P11940; fluorescence polarization; inhibition, % at 35 µM; 290,000 tested, 1% active;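 further: calls also rest on retests at 20 µM and on dose response follow-up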
PABP1 MLLE inh: inhibitors of microRNA-mediated deadenylation, human PABP1 MLLE binding | P11940 | GST-MLLE / FITC-PAM2 fluorescence polarization | inhibition, % at 20 µM | 360,000 tested, 0.36% active | AID 588489; in the data active means inhibition above about 35%, passing the limit was not always enough;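 further: plate controls were DMSO wells with GST-MLLE for no effect and wells lacking GST-MLLE protein for full effect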
HCV NS3 hel inh: HCV NS3 helicase inhibition | inhibition, % at 10.9 µM | 290,000 tested, 0.56% active | NS3 helicase DNA unwinding, Cy5 molecular beacon fluorescence;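 active means inhibition above the mean of all tested compounds plus 3 SD, set per campaign, cut at about 35% in these data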;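 further: 0% = DMSO wells and 100% = thioflavine S control wells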
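Measured by: Cy5 fluorescence, 0 and 60 min reads / Assay system: NS3 helicase fragment of HCV / Control set: low DMSO, high thioflavine S at 110 µM / Times: 1 h reaction at 25 °C, ATP-initiated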
EBNA-1 inhibitor: blocks EBNA-1 binding to DNA; AID 1950; inhibition, % at 14.8 µM; 300,000 tested, 0.34% active; EBNA-1 DNA binding, fluorescence polarization; in the data active means inhibition above about 28%
eIF4H FP inh: inhibitors of RNA binding by human eIF4H. Q15056. eIF4H fluorescence polarization binding assay. inhibition, % at 35 µM. 290,000 tested, 0.94% active;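 further: calls also rest on retests at 20 µM and on dose response follow-up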
ZTA DNA inh: ZTA (EBV) inhibition in EBNA-1 counter-screen | P03206 | ZTA-DNA binding, fluorescence polarization | inhibition, % at 11 µM | 320,000 tested, 0.15% active | AID 2234; in the data active means inhibition above about 33%
Target sequence (P03206 whole entry, looked up): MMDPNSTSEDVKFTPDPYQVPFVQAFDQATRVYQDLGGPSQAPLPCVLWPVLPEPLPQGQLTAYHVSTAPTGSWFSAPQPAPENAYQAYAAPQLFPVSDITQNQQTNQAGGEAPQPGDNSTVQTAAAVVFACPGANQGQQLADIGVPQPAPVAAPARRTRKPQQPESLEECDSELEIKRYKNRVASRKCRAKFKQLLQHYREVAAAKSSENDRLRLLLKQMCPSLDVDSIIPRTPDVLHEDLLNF
ZTA inh confirm: EBV ZTA DNA binding inhibition, confirmation; shares compounds with ZTA DNA inh; Zta-ZRE DNA binding, fluorescence polarization; inhibition, % at 11.1 µM; 320 tested, 30% active;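 active means mean inhibition across triplicate runs above the hit threshold derived for the original primary screen, cut at about 33% in these data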;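 further: 0% = Zta with DMSO and 100% = wells lacking Zta protein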
EBNA1 counter: EBNA-1 DNA binding inhibition, counter-screen for ZTA; 320 tested, under 10 active; inhibition, % at 14.8 µM; shares compounds with ZTA DNA inh; fluorescence polarization
Numbers without * were called inactive; nt = not tested or not shown. Shown are actives, neighbours in structure and some others; about 2.1% of the full set was active somewhere. Unless noted, how the calls were made is not given here.

SMILES | PABP FP inh | PABP1 MLLE inh | HCV NS3 hel inh | EBNA-1 inhibitor | eIF4H FP inh | ZTA DNA inh | ZTA inh confirm | EBNA1 counter
OCCN(CCO)CC(O)Cn1c2ccccc2c2ccccc21 (configuration not stated) | 10.0 | -14.0 | -14.4 | -4.4 | 6.1 | 60.9* | 9.1 | 7.3
CCN1C(=O)N(S(=O)(=O)C(F)(F)F)[C@@H](c2ccccc2)C(C(=O)OC)=C1C | 11.1 | 4.5 | nt | 11.4 | 2.9 | -14.7 | nt | nt
CCOC(=O)Cc1csc(NC(=O)COc2ccccc2OCC)n1 | -3.8 | 1.5 | 8.0 | -9.4 | 4.7 | 47.7* | -4.5 | -10.0
COC(=O)c1ccccc1CC1Cc2cc3c(cc2C1=O)CCC3 (configuration not stated) | nt | -18.7 | nt | nt | nt | nt | nt | nt
Cc1ccc2c(CN3CCCCC3)cc(=O)oc2c1C | 8.3 | 8.3 | 0.3 | 4.2 | -1.4 | -0.1 | nt | nt
O=C1N/C(=C/c2cccs2)C(=O)N1Cc1ccccc1F | 33.7 | -9.0 | -2.7 | 6.6 | 7.1 | -1.1 | nt | nt
Cc1nn(CC(=O)Nc2ccc(C(=O)N3CCCCC3)cc2)c(=O)c2ccccc12 | 7.8 | 3.3 | -0.2 | -1.5 | 2.1 | 34.6* | -17.4 | -6.5
C#CCOCCOCCOCCNc1nc(N2CCN(C(=O)CCCCCCCCCCNC(=O)[C@@H](CCSC)n3cc(CCO)nn3)CC2)nc(N2CCN(C(=O)CCCCCCCCCCNC(=O)[C@H]([C@@H](C)CC)n3cc(CCCCCN)nn3)CC2)n1 | nt | nt | nt | 13.3 | nt | 69.5* | 42.6* | 4.0
C1COCCNCCOCCOCCOCCN1 | -4.5 | -2.6 | -2.1 | 4.9 | 5.1 | 3.5 | nt | nt
Cc1cc(Nc2cccc(F)c2)n2nc(C)nc2n1 | -1.6 | 7.0 | 5.0 | -1.8 | -1.8 | 107.1* | -9.1 | -7.6
C#CCOCCOCCOCCNc1nc(N2CCN(C(=O)CCCCCCCCCCNC(=O)[C@@H](CCSC)n3cc(CCO)nn3)CC2)nc(N2CCN(C(=O)CCCCCCCCCCNC(=O)[C@H]([C@@H](C)CC)n3cc(CCCCN=C(N)N)nn3)CC2)n1 | nt | 17.9 | nt | 9.8 | nt | 121.4* | 59.0* | -4.3
Cn1c(SCC(=O)N2CCN(c3ccccc3)CC2)nnc1-c1ccncc1 | 4.2 | -1.4 | -2.9 | -8.8 | -4.1 | 37.8* | -0.9 | 3.5
COc1ccc(C(=O)N(C)c2c(C)n(C)n(-c3ccccc3)c2=O)cc1OC | 82.9 | -0.7 | 3.0 | 6.6 | -9.9 | 82.1* | -9.8 | -2.4
COc1cccc(CNCCc2c[nH]c3ccccc23)c1OCc1ccc(F)cc1 | -10.1 | 2.9 | -23.3 | 5.6 | -1.6 | -3.6 | nt | nt
CCCCn1[nH]c(-c2ccccc2)cc1=O | 9.3 | 30.5 | 10.2 | -5.1 | 3.5 | 22.9 | nt | nt
O=C(O)c1ccc(S(=O)(=O)/N=C2\C=C(Nc3ccccc3F)C(=O)c3ccccc32)cc1 | 9.2 | 26.0 | 12.6 | 2.0 | -1.3 | 61.8* | 69.1* | 10.8
CCn1cc(CNC(=O)c2cccc([N+](=O)[O-])c2)c(C)n1 | -4.5 | 4.5 | 11.4 | -1.9 | -13.7 | -2.2 | nt | nt
CCOC(=O)NN1C(=O)c2ccccc2NC1c1ccc(N(C)C)cc1 (configuration not stated) | 10.5 | 5.5 | 2.9 | -4.5 | 3.5 | 33.0* | 6.2 | 0.1
OCC1CCCN(C(=S)Nc2ccc(OC(F)F)cc2)C1 (configuration not stated) | 3.1 | -62.7 | -5.7 | 4.7 | -0.6 | -4.8 | nt | nt
O=C(O)c1ccc(N/N=C/C2=C(N3CCOCC3)C(=C\c3ccccc3)/CC2)cc1 | 3.2 | -110.5 | 26.7 | 13.9 | 6.2 | 68.6* | 6.4 | 5.4
COc1ccc(NC(=O)CSc2nc3sc4c(c3c(=O)n2-c2ccc(OC)cc2)CCN(C)C4)cc1 | -24.4 | 10.0 | -60.5 | 7.0 | -13.2 | 33.8* | 2.5 | -2.3
O=C(CSc1nc(-c2ccc(F)cc2)cc(C(F)(F)F)n1)Nc1ccc2c(c1)OCO2 | 14.0 | 6.8 | 7.1 | 16.9 | 2.5 | -2.5 | nt | nt
CCCCC(=O)N(C)c1c(CC)nc2c(OCC=C(C)C)cccn12 | nt | -3.3 | nt | nt | nt | nt | nt | nt
Cc1ccc(C)c(N2CCN(C(=O)c3cc(S(=O)(=O)N4CCCC4)cn3C)CC2)c1 | -14.6 | 0.1 | -12.2 | 6.6 | -9.3 | 10.4 | nt | nt
C=CCN(C(=O)CNC(=O)c1ccco1)C(C(=O)NC1CCCCC1)c1ccc(F)cc1 (configuration not stated) | 0.7 | -1.2 | 3.4 | -2.2 | -5.8 | -6.9 | nt | nt
SMILES | PABP FP inh | PABP1 MLLE inh | HCV NS3 hel inh | EBNA-1 inhibitor | eIF4H FP inh | ZTA DNA inh | ZTA inh confirm | EBNA1 counter
CCn1cc(C(=O)O)c(=O)c2cc(F)c(N3CCN(C(=S)NC(=O)c4ccc(F)cc4)CC3)cc21 | 2.5 | -42.1 | -4.9 | 1.2 | -4.3 | 4.5 | nt | nt
Cc1ccc(NC(=O)CCc2nnc(SCC(=O)Nc3ccccc3C)n2C)cc1Cl | -0.3 | -23.2 | -4.0 | -14.2 | -6.6 | 68.9* | 6.5 | -1.3
O=C(Nc1ccc(Oc2ccccc2)cc1)C1CC1 | 9.0 | 1.6 | -12.6 | 10.3 | 7.1 | -2.0 | nt | nt
Cc1cccc(C)c1NC(=S)NCCc1ccccn1 | -16.4 | 8.8 | -4.8 | 14.0 | -7.2 | 34.1* | 1.2 | 8.2
CC(=O)O/C(=C\c1cn(C(C)=O)c2ccccc12)C(=O)O | 4.3 | 0.4 | 7.0 | 0.8 | 6.6 | 157.6* | 4.9 | -1.1
Cc1nc(-c2ccccc2)sc1-c1ccnn1C | 5.4 | 3.5 | 11.0 | 4.3 | 3.6 | 11.4 | nt | nt
COc1ccc(S(=O)(=O)/N=C2\C=C(Nc3ccc(O)cc3)C(=O)c3ccccc32)cc1 | 17.2 | -5.5 | -16.5 | -6.8 | 9.7 | 35.0* | 31.5 | -9.7
C#CCOCCOCCOCCNc1nc(N2CCN(C(=O)CCCCCCCCCCNC(=O)Cn3cc(CCCCCN)nn3)CC2)nc(N2CCN(C(=O)CCCCCCCCCCNC(=O)[C@H]([C@@H](C)CC)n3cc(CCCCCN)nn3)CC2)n1 | nt | -3.1 | nt | 4.3 | nt | 83.1* | 34.7* | -5.3
CCC(C(=O)O)n1cnc2scc(-c3ccc(C)c(C)c3)c2c1=O (configuration not stated) | 11.3 | -13.6 | 11.8 | 1.2 | 2.4 | 117.3* | 5.7 | 13.1
CCN(CC)S(=O)(=O)c1cccc(C(=O)N/N=C2\CC(=O)CC(C)(C)C2)c1 | 2.4 | -26.3 | 6.4 | -1.5 | 9.4 | -2.6 | nt | nt
Cc1ccc(-n2[nH]c(C)c(C=Nc3ccc4[nH]c(=O)[nH]c4c3)c2=O)cc1 | -0.3 | 37.5 | 16.9 | 3.4 | 4.3 | -8.2 | nt | nt
COC(=O)c1ccc(C2/C(=C(/O)c3ccc4c(c3)CC(C)O4)C(=O)C(=O)N2CCN2CCOCC2)cc1 (configuration not stated) | 0.6 | 3.0 | 11.3 | -10.6 | -15.6 | -7.7 | nt | nt
CC(C)OC(=O)c1cc(NC(=S)Nc2ccc([N+](=O)[O-])cc2)cc(C(=O)OC(C)C)c1 | -2.7 | 33.6 | -1.6 | 0.8 | -1.3 | 51.7* | -12.7 | -21.1

Bioassay records deposited in PubChem by several laboratories.
